# According to ChEMBL document CHEMBL5058577, “EUbOPEN Chemogenomics Library 2 (Multiplex)” (2022):
# Test system: U2OS
# Experiment: Multiplex assay against U2OS
# Format: toxicity, cell-based
# Settings: human
# Procedure, shortened: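 Values for tubulin, mitochondrial-mass and membrane-permeability phenotypes are per cents of cells with healthy nuclei. These cells were identified by CellPathfinder machine-learning gating of live cells that had been stained at seeding with Hoechst33342, BioTracker Green Microtubule Cytoskeleton Dye, MitoTracker Red and Annexin V Alexa Fluor 680 and imaged on a CQ1 microscope at 37°C and 5% CO2 after compound addition. The gating first set Hoechst high-intensity objects apart from normal cells, then split normal cells into healthy, pyknosed or fragmented nuclei, and pyknosed cells into mitotic or apoptotic.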
# [1] = 12 h, 1 µM, compound concentration 1 uM, replicate 1
# [2] = 12 h, 1 µM, compound concentration 1 uM, replicate 2
# [3] = 12 h, 10 µM, compound concentration 10 uM, replicate 1
# [4] = 12 h, 10 µM, compound concentration 10 uM, replicate 2
# [5] = 24 h, 1 µM, compound concentration 1 uM, replicate 1
# [6] = 24 h, 1 µM, compound concentration 1 uM, replicate 2
# [7] = 24 h, 10 µM, compound concentration 10 uM, replicate 1
# [8] = 24 h, 10 µM, compound concentration 10 uM, replicate 2
# [9] = 48 h, 1 µM, compound concentration 1 uM, replicate 1
# [10] = 48 h, 1 µM, compound concentration 1 uM, replicate 2
# [11] = 48 h, 10 µM, compound concentration 10 uM, replicate 1
# [12] = 48 h, 10 µM, compound concentration 10 uM, replicate 2
structure (smiles),measurement,setting,value
CC[C@H]1OC(=O)[C@H](C)[C@@H](O[C@H]2C[C@@](C)(OC)[C@@H](O)[C@H](C)O2)[C@H](C)[C@@H](O[C@@H]2O[C@H](C)C[C@H](N(C)C)[C@H]2O)[C@@]2(C)CC(C)=C(O2)[C@H](C)[C@@H](O)[C@]1(C)O,Population Apoptotic (%),[1],50%
same,Population Fragmented Nuclei (%),[1],19%
same,Population Healthy Nuclei (%),[1],63%
same,Population Hoechst High Intensity Objects (%),[1],3%
same,Population Membrane Permeable-Phenotype (%),[1],33%
same,Population Mitochondria Different-Phenotype (%),[1],23%
same,Population Mitotic Cells (%),[1],50%
same,Population Normal (%),[1],96%
same,Population Pyknosed Nuclei (%),[1],17%
same,Population Tubulin-Different-Phenotype (%),[1],25%
same,Total Cell Count,[1],226
same,Population Apoptotic (%),[2],84%
same,Population Fragmented Nuclei (%),[2],23%
same,Population Healthy Nuclei (%),[2],62%
same,Population Hoechst High Intensity Objects (%),[2],1%
same,Population Membrane Permeable-Phenotype (%),[2],21%
same,Population Mitochondria Different-Phenotype (%),[2],14%
same,Population Mitotic Cells (%),[2],15%
same,Population Normal (%),[2],98%
same,Population Pyknosed Nuclei (%),[2],14%
same,Population Tubulin-Different-Phenotype (%),[2],14%
same,Total Cell Count,[2],91
same,Population Apoptotic (%),[3],65%
same,Population Fragmented Nuclei (%),[3],34%
same,Population Healthy Nuclei (%),[3],40%
same,Population Hoechst High Intensity Objects (%),[3],7%
same,Population Membrane Permeable-Phenotype (%),[3],82%
same,Population Mitochondria Different-Phenotype (%),[3],63%
same,Population Mitotic Cells (%),[3],34%
same,Population Normal (%),[3],92%
same,Population Pyknosed Nuclei (%),[3],25%
same,Population Tubulin-Different-Phenotype (%),[3],89%
same,Total Cell Count,[3],223
same,Population Apoptotic (%),[4],73%
same,Population Fragmented Nuclei (%),[4],21%
same,Population Healthy Nuclei (%),[4],47%
same,Population Hoechst High Intensity Objects (%),[4],4%
same,Population Membrane Permeable-Phenotype (%),[4],72%
same,Population Mitochondria Different-Phenotype (%),[4],81%
same,Population Mitotic Cells (%),[4],26%
same,Population Normal (%),[4],95%
same,Population Pyknosed Nuclei (%),[4],31%
same,Population Tubulin-Different-Phenotype (%),[4],96%
same,Total Cell Count,[4],128
same,Population Apoptotic (%),[5],65%
same,Population Fragmented Nuclei (%),[5],20%
same,Population Healthy Nuclei (%),[5],63%
same,Population Hoechst High Intensity Objects (%),[5],4%
same,Population Membrane Permeable-Phenotype (%),[5],20%
same,Population Mitochondria Different-Phenotype (%),[5],15%
same,Population Mitotic Cells (%),[5],35%
same,Population Normal (%),[5],95%
same,Population Pyknosed Nuclei (%),[5],16%
same,Population Tubulin-Different-Phenotype (%),[5],17%
same,Total Cell Count,[5],256
same,Population Apoptotic (%),[6],72%
same,Population Fragmented Nuclei (%),[6],19%
same,Population Healthy Nuclei (%),[6],64%
same,Population Hoechst High Intensity Objects (%),[6],5%
same,Population Membrane Permeable-Phenotype (%),[6],14%
same,Population Mitochondria Different-Phenotype (%),[6],14%
same,Population Mitotic Cells (%),[6],27%
same,Population Normal (%),[6],94%
same,Population Tubulin-Different-Phenotype (%),[6],10%
same,Total Cell Count,[6],115
same,Population Apoptotic (%),[7],67%
same,Population Fragmented Nuclei (%),[7],33%
same,Population Healthy Nuclei (%),[7],36%
same,Population Hoechst High Intensity Objects (%),[7],5%
same,Population Membrane Permeable-Phenotype (%),[7],56%
same,Population Mitochondria Different-Phenotype (%),[7],65%
same,Population Mitotic Cells (%),[7],32%
same,Population Normal (%),[7],94%
same,Population Pyknosed Nuclei (%),[7],29%
same,Population Tubulin-Different-Phenotype (%),[7],76%
same,Total Cell Count,[7],210
same,Population Apoptotic (%),[8],82%
same,Population Fragmented Nuclei (%),[8],24%
same,Population Healthy Nuclei (%),[8],45%
same,Population Hoechst High Intensity Objects (%),[8],4%
same,Population Membrane Permeable-Phenotype (%),[8],75%
same,Population Mitochondria Different-Phenotype (%),[8],86%
same,Population Mitotic Cells (%),[8],17%
same,Population Normal (%),[8],95%
same,Population Pyknosed Nuclei (%),[8],30%
same,Population Tubulin-Different-Phenotype (%),[8],88%
same,Total Cell Count,[8],121
same,Population Apoptotic (%),[9],67%
same,Population Fragmented Nuclei (%),[9],19%
same,Population Healthy Nuclei (%),[9],54%
same,Population Hoechst High Intensity Objects (%),[9],9%
same,Population Membrane Permeable-Phenotype (%),[9],13%
same,Population Mitochondria Different-Phenotype (%),[9],8%
same,Population Mitotic Cells (%),[9],32%
same,Population Normal (%),[9],91%
same,Population Pyknosed Nuclei (%),[9],26%
same,Population Tubulin-Different-Phenotype (%),[9],11%
same,Total Cell Count,[9],300
same,Population Apoptotic (%),[10],78%
same,Population Fragmented Nuclei (%),[10],32%
same,Population Healthy Nuclei (%),[10],58%
same,Population Hoechst High Intensity Objects (%),[10],2%
same,Population Membrane Permeable-Phenotype (%),[10],12%
same,Population Mitochondria Different-Phenotype (%),[10],12%
same,Population Mitotic Cells (%),[10],21%
same,Population Normal (%),[10],97%
same,Population Pyknosed Nuclei (%),[10],9%
same,Population Tubulin-Different-Phenotype (%),[10],7%
same,Total Cell Count,[10],147
same,Population Apoptotic (%),[11],85%
same,Population Fragmented Nuclei (%),[11],37%
same,Population Healthy Nuclei (%),[11],31%
same,Population Hoechst High Intensity Objects (%),[11],7%
same,Population Membrane Permeable-Phenotype (%),[11],58%
same,Population Mitochondria Different-Phenotype (%),[11],55%
same,Population Mitotic Cells (%),[11],14%
same,Population Normal (%),[11],92%
same,Population Pyknosed Nuclei (%),[11],31%
same,Population Tubulin-Different-Phenotype (%),[11],63%
same,Total Cell Count,[11],236
same,Population Apoptotic (%),[12],83%
same,Population Fragmented Nuclei (%),[12],20%
same,Population Healthy Nuclei (%),[12],42%
same,Population Hoechst High Intensity Objects (%),[12],9%
same,Population Membrane Permeable-Phenotype (%),[12],62%
same,Population Mitochondria Different-Phenotype (%),[12],81%
same,Population Mitotic Cells (%),[12],16%
same,Population Normal (%),[12],90%
same,Population Pyknosed Nuclei (%),[12],36%
same,Population Tubulin-Different-Phenotype (%),[12],88%
same,Total Cell Count,[12],112
